{
  "source": "ChEMBL document CHEMBL1250448",
  "about": "“Inhibitor hijacking of Akt activation” (Nat Chem Biol, 2009)",
  "data": [
    {"target": "Serine/threonine-protein kinase Nek7 (Homo sapiens) (UniProt Q8TDX7)", "sequence (Q8TDX7 whole entry, looked up)": "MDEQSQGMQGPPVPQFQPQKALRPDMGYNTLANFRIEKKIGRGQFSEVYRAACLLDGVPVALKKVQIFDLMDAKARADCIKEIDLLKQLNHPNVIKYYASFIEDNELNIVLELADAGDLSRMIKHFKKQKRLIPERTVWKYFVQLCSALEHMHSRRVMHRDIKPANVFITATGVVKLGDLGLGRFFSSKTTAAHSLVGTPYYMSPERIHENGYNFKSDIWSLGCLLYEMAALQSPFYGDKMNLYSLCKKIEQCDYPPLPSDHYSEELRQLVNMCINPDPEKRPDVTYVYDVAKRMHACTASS", "assay": "Inhibition of NEK7 at 1 uM in presence of 100 uM ATP by Select Screen kinase assay relative to untreated control", "outline": "(§1)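 Commercial SelectScreen profiling panel of 220 purified kinases. Each kinase was tested at a single inhibitor concentration of 1 μM, and activity was expressed as percent inhibition.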", "units": {"inhibition": "%"}, "values": [
      {"smiles": "COc1ccccc1N1CCN(c2ncnc3[nH]nc(Br)c23)CC1", "inhibition": 13},
      {"smiles": "O=C(NCCCNc1nc(Nc2cccc(NC(=O)N3CCCC3)c2)ncc1I)c1cccs1", "inhibition": 9},
      {"smiles": "Cc1n[nH]c2ccc(-c3cncc(OC[C@@H](N)Cc4c[nH]c5ccccc45)c3)cc12", "inhibition": 1}
    ]},
    {"target": "SRSF protein kinase 1 (Homo sapiens) (UniProt Q96SB4)", "sequence (Q96SB4 whole entry)": "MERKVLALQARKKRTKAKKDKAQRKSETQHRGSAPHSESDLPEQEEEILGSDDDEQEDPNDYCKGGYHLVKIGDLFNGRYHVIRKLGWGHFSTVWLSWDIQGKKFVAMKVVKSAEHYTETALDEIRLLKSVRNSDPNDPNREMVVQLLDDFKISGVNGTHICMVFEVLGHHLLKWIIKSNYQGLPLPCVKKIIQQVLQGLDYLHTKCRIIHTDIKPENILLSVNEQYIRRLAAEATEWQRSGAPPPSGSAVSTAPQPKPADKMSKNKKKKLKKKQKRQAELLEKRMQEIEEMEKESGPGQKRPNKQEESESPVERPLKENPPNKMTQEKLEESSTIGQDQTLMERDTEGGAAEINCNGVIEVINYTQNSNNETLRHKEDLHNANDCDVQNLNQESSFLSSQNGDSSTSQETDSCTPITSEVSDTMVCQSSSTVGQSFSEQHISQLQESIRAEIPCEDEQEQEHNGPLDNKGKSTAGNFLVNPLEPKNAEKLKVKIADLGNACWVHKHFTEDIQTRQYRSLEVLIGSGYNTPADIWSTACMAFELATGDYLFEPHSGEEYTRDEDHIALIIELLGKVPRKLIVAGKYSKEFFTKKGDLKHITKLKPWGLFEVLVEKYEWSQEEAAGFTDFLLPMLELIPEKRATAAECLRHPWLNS", "assay": "Inhibition of SRPK1 at 1 uM in presence of 100 uM ATP by Select Screen kinase assay relative to untreated control", "outline": "as §1", "units": {"inhibition": "%"}, "values": [
      {"smiles": "COc1ccccc1N1CCN(c2ncnc3[nH]nc(Br)c23)CC1", "inhibition": 12},
      {"smiles": "O=C(NCCCNc1nc(Nc2cccc(NC(=O)N3CCCC3)c2)ncc1I)c1cccs1", "inhibition": 12},
      {"smiles": "Cc1n[nH]c2ccc(-c3cncc(OC[C@@H](N)Cc4c[nH]c5ccccc45)c3)cc12", "inhibition": 27}
    ]},
    {"target": "Serine/threonine-protein kinase PAK 5 (Homo sapiens) (UniProt Q9P286)", "sequence (Q9P286 whole entry, looked up)": "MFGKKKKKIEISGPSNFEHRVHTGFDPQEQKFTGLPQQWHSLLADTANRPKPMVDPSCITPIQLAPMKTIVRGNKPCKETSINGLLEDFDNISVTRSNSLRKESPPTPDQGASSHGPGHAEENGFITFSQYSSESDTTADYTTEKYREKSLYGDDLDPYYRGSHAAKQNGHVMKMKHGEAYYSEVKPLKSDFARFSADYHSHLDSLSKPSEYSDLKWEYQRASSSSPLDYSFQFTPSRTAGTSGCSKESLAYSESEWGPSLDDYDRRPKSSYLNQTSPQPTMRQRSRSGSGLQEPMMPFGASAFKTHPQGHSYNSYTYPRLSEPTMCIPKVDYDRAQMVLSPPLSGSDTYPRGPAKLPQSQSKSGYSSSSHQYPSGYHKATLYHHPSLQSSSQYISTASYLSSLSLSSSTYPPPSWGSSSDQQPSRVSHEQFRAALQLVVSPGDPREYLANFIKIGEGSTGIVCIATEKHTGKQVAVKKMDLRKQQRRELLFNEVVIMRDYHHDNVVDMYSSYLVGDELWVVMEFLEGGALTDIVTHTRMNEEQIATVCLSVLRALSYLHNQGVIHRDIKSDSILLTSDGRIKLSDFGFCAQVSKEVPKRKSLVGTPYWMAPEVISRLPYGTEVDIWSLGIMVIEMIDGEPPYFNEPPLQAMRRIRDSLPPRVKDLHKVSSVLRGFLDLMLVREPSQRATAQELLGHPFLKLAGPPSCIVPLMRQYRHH", "assay": "Inhibition of PAK7 at 1 uM in presence of 10 uM ATP by Select Screen kinase assay relative to untreated control", "outline": "as §1", "units": {"inhibition": "%"}, "values": [
      {"smiles": "COc1ccccc1N1CCN(c2ncnc3[nH]nc(Br)c23)CC1", "inhibition": 1},
      {"smiles": "O=C(NCCCNc1nc(Nc2cccc(NC(=O)N3CCCC3)c2)ncc1I)c1cccs1", "inhibition": 25},
      {"smiles": "Cc1n[nH]c2ccc(-c3cncc(OC[C@@H](N)Cc4c[nH]c5ccccc45)c3)cc12", "inhibition": 25}
    ]},
    {"target": "Insulin-like growth factor 1 receptor (Homo sapiens) (UniProt P08069)", "sequence (P08069 31-736 limits assumed)": "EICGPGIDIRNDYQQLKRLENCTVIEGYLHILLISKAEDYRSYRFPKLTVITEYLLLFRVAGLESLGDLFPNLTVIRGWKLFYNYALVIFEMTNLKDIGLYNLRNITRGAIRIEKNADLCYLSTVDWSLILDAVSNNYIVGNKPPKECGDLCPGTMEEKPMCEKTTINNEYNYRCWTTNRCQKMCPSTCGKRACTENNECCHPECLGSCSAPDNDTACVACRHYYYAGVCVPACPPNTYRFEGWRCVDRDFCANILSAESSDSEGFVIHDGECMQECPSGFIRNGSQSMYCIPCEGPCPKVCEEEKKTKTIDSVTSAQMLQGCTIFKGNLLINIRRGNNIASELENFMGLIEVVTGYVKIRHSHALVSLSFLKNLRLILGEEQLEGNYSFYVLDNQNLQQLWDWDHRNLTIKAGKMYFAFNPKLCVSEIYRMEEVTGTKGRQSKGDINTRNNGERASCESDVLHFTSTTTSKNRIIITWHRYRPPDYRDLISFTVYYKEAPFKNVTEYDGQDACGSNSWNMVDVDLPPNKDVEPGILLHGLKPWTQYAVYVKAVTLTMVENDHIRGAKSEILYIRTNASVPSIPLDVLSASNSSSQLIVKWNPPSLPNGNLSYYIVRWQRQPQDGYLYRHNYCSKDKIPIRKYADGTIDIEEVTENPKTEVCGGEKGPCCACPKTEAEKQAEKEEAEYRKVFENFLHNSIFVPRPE", "sequence (P08069 741-1367 limits assumed)": "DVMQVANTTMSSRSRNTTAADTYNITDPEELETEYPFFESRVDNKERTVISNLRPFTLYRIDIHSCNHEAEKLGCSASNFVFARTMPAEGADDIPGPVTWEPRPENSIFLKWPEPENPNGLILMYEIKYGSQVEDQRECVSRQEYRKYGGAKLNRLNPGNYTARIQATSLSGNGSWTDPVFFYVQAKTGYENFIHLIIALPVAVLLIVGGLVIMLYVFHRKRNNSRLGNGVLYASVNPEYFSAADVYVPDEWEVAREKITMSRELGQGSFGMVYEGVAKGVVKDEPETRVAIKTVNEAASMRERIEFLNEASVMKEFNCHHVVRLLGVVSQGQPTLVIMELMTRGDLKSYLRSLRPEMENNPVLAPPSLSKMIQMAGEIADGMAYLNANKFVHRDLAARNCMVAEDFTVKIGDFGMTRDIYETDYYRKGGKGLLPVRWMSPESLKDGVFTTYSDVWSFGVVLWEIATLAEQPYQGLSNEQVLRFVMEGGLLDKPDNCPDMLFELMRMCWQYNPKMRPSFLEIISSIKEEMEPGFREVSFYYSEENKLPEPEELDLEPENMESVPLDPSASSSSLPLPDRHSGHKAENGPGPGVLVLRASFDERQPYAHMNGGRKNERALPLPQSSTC", "assay": "Inhibition of IGF1R at 1 uM in presence of 10 uM ATP by Select Screen kinase assay relative to untreated control", "outline": "(§2)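 Single-concentration profiling at 1 μM against a panel of 220 purified kinases, run as an outsourced SelectScreen kinase profiling service. Activity is expressed as percent inhibition.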", "units": {"inhibition": "%"}, "values": [
      {"smiles": "COc1ccccc1N1CCN(c2ncnc3[nH]nc(Br)c23)CC1", "inhibition": 10},
      {"smiles": "O=C(NCCCNc1nc(Nc2cccc(NC(=O)N3CCCC3)c2)ncc1I)c1cccs1", "inhibition": 10},
      {"smiles": "Cc1n[nH]c2ccc(-c3cncc(OC[C@@H](N)Cc4c[nH]c5ccccc45)c3)cc12", "inhibition": 5}
    ]},
    {"target": "BDNF/NT-3 growth factors receptor (Homo sapiens) (UniProt Q16620)", "sequence (Q16620 32-822 limits assumed)": "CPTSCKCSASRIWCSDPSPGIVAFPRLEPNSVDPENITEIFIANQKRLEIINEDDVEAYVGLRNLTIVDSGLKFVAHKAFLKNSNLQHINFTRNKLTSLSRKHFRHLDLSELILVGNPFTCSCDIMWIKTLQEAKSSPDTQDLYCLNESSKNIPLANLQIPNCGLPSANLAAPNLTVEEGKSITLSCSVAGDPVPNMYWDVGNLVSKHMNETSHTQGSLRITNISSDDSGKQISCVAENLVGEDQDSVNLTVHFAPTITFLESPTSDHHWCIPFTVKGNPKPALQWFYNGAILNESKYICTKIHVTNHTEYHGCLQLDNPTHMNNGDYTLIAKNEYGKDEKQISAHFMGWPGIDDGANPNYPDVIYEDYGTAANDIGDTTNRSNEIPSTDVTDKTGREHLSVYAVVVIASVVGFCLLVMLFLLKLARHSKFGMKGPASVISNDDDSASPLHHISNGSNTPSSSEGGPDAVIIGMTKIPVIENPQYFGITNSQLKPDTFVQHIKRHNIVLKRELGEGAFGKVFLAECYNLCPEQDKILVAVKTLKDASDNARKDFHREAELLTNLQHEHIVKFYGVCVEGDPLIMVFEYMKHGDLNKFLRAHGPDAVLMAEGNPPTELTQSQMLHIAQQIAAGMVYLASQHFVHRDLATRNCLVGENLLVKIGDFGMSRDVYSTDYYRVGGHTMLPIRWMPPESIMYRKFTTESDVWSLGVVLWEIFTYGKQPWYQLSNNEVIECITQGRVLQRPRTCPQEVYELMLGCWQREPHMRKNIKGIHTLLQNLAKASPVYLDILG", "assay": "Inhibition of NTRK2 at 1 uM in presence of 10 uM ATP by Select Screen kinase assay relative to untreated control", "outline": "as §1", "units": {"inhibition": "%"}, "values": [
      {"smiles": "COc1ccccc1N1CCN(c2ncnc3[nH]nc(Br)c23)CC1", "inhibition": 11},
      {"smiles": "O=C(NCCCNc1nc(Nc2cccc(NC(=O)N3CCCC3)c2)ncc1I)c1cccs1", "inhibition": 74},
      {"smiles": "Cc1n[nH]c2ccc(-c3cncc(OC[C@@H](N)Cc4c[nH]c5ccccc45)c3)cc12", "inhibition": 12}
    ]},
    {"target": "Mitogen-activated protein kinase 14 (Homo sapiens) (UniProt Q16539)", "sequence (Q16539 whole entry)": "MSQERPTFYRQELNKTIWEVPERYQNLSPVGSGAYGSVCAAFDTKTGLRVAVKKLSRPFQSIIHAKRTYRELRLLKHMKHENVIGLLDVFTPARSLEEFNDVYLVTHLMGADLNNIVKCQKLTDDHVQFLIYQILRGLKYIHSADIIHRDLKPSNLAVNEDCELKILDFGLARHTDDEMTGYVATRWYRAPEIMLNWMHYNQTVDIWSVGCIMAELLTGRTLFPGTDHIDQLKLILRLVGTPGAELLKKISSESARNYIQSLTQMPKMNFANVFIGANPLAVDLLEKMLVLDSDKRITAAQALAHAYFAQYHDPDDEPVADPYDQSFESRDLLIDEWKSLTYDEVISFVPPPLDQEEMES", "assay": "Inhibition of MAPK14 at 1 uM in presence of 100 uM ATP by Select Screen kinase assay relative to untreated control", "outline": "as §2", "units": {"inhibition": "%"}, "values": [
      {"smiles": "COc1ccccc1N1CCN(c2ncnc3[nH]nc(Br)c23)CC1", "inhibition": 17},
      {"smiles": "O=C(NCCCNc1nc(Nc2cccc(NC(=O)N3CCCC3)c2)ncc1I)c1cccs1", "inhibition": 16},
      {"smiles": "Cc1n[nH]c2ccc(-c3cncc(OC[C@@H](N)Cc4c[nH]c5ccccc45)c3)cc12", "inhibition": 3}
    ]},
    {"target": "T1, Ephrin type-B receptor 2 (Homo sapiens) (UniProt P29323)", "T1 sequence (whole entry)": "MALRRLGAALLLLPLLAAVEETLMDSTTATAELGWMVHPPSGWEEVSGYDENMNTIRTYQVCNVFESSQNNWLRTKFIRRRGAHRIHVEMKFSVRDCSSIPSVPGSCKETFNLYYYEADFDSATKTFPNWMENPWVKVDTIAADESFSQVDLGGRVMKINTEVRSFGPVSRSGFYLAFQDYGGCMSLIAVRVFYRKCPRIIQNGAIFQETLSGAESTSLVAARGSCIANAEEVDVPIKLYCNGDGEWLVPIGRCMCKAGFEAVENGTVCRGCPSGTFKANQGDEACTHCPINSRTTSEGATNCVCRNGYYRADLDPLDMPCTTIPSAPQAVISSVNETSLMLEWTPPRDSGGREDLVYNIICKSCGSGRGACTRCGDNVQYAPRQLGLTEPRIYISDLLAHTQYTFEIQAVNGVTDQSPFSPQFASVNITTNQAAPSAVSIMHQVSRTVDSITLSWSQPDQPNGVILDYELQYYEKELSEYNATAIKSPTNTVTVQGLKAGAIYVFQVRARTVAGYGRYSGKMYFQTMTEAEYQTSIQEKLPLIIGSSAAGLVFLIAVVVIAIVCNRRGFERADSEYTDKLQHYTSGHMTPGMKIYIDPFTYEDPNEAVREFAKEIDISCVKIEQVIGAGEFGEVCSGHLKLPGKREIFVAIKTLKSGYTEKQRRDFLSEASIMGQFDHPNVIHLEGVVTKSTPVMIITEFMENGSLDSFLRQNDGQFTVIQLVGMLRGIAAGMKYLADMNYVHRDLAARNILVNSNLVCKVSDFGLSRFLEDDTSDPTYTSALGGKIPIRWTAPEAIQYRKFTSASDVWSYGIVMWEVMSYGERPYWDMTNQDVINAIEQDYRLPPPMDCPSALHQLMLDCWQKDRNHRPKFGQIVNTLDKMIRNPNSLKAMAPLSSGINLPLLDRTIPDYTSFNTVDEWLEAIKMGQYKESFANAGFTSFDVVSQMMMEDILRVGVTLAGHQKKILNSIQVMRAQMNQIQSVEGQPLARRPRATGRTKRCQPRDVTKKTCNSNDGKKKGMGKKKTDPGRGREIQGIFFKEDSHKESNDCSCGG", "assay": "Inhibition of EPHB2 at 1 uM in presence of 10 uM ATP by Select Screen kinase assay relative to untreated control", "outline": "(§3)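 Single-point screen at 1 μM against a panel of 220 purified kinases, run by Invitrogen staff as a SelectScreen profiling service. Read-out is percent inhibition of kinase activity.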", "units": {"inhibition": "%"}, "values": [
      {"smiles": "COc1ccccc1N1CCN(c2ncnc3[nH]nc(Br)c23)CC1", "inhibition": 7},
      {"smiles": "O=C(NCCCNc1nc(Nc2cccc(NC(=O)N3CCCC3)c2)ncc1I)c1cccs1", "inhibition": 7},
      {"smiles": "Cc1n[nH]c2ccc(-c3cncc(OC[C@@H](N)Cc4c[nH]c5ccccc45)c3)cc12", "inhibition": 1}
    ]},
    {"target": "T2, Activin receptor type-1B (Homo sapiens) (UniProt P36896)", "T2 sequence (whole entry)": "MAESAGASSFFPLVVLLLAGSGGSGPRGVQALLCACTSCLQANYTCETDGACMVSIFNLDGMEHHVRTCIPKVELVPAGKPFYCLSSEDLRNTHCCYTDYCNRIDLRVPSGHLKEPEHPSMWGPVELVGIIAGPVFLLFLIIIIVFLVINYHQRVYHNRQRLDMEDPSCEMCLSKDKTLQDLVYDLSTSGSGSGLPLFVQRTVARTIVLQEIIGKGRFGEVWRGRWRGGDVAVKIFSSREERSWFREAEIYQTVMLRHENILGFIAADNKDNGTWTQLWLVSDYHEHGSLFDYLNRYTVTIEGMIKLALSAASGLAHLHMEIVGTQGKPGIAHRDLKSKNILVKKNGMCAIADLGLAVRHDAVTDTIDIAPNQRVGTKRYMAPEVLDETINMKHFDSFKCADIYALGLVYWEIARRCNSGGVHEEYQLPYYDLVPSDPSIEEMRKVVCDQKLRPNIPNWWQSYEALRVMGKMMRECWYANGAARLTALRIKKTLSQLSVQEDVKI", "assay": "Inhibition of ACVR1B at 1 uM in presence of 10 uM ATP by Select Screen kinase assay relative to untreated control", "outline": "as §3", "units": {"inhibition": "%"}, "values": [
      {"smiles": "COc1ccccc1N1CCN(c2ncnc3[nH]nc(Br)c23)CC1", "inhibition": -2},
      {"smiles": "O=C(NCCCNc1nc(Nc2cccc(NC(=O)N3CCCC3)c2)ncc1I)c1cccs1", "inhibition": 7},
      {"smiles": "Cc1n[nH]c2ccc(-c3cncc(OC[C@@H](N)Cc4c[nH]c5ccccc45)c3)cc12", "inhibition": 0}
    ]},
    {"target": "T3, Serine/threonine-protein kinase Sgk3 (Homo sapiens) (UniProt Q96BR1)", "T3 sequence (whole entry)": "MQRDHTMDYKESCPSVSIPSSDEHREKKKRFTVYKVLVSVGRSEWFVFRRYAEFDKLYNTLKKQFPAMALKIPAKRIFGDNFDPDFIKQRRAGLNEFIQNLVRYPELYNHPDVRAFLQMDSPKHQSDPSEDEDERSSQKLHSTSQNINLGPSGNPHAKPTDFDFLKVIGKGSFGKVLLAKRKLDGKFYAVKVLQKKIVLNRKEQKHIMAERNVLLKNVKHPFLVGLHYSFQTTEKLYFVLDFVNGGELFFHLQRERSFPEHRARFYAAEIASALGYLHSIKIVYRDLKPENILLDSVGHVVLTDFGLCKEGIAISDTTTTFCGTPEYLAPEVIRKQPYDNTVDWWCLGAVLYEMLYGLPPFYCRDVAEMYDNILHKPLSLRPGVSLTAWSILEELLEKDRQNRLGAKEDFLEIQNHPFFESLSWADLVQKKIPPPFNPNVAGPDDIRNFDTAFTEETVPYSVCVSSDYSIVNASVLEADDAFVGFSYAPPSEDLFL", "assay": "Inhibition of SGKL at 1 uM in presence of 10 uM ATP by Select Screen kinase assay relative to untreated control", "outline": "as §1", "units": {"inhibition": "%"}, "values": [
      {"smiles": "COc1ccccc1N1CCN(c2ncnc3[nH]nc(Br)c23)CC1", "inhibition": 17},
      {"smiles": "O=C(NCCCNc1nc(Nc2cccc(NC(=O)N3CCCC3)c2)ncc1I)c1cccs1", "inhibition": 12},
      {"smiles": "Cc1n[nH]c2ccc(-c3cncc(OC[C@@H](N)Cc4c[nH]c5ccccc45)c3)cc12", "inhibition": 78}
    ]},
    {"target": "Proto-oncogene tyrosine-protein kinase Src (Homo sapiens) (UniProt P12931)", "sequence (P12931 2-536 limits assumed)": "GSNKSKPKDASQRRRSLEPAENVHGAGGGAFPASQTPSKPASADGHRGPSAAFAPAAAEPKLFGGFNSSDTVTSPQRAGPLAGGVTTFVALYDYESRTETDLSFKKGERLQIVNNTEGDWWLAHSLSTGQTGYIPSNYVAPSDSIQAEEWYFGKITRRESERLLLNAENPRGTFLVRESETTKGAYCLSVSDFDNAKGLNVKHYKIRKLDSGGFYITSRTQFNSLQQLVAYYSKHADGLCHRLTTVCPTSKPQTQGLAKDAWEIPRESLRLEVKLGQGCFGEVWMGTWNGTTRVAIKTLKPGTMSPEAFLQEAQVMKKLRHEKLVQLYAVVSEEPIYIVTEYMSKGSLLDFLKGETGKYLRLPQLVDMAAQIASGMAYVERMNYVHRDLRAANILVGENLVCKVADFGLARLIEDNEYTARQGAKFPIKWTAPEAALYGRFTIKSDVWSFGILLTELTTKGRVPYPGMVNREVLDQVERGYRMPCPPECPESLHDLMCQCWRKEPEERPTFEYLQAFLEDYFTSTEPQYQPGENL", "assay": "Inhibition of SRC N1 at 1 uM in presence of 10 uM ATP by Select Screen kinase assay relative to untreated control", "outline": "as §1", "units": {"inhibition": "%"}, "values": [
      {"smiles": "COc1ccccc1N1CCN(c2ncnc3[nH]nc(Br)c23)CC1", "inhibition": 15},
      {"smiles": "O=C(NCCCNc1nc(Nc2cccc(NC(=O)N3CCCC3)c2)ncc1I)c1cccs1", "inhibition": 30},
      {"smiles": "Cc1n[nH]c2ccc(-c3cncc(OC[C@@H](N)Cc4c[nH]c5ccccc45)c3)cc12", "inhibition": 5}
    ]}
  ]
}
